Bioassay records deposited in PubChem by The Scripps Research Institute Molecular Screening Center.
mABHD4 FP = inhibits mouse alpha/beta hydrolase domain 4; purified mABHD4, FP-Rh probe fluorescence polarization; hit rate 0.54% among 370,000; inhibition, % at 8.92 µM;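 active means inhibition exceeding the mean over every tested compound plus 3 SD, cut at about 30% in these data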
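Doses – 8.92 µM, single dose · Material – wild-type mouse ABHD4 protein · Replication – single well per compound (singlicate) · Measure – percent inhibition of probe binding, normalized to plate controls · Schedule – 45 min compound pre-incubation plus 60 min probe step, 25 °C · Detection – fluorescence polarization with parallel and perpendicular emission, 525/598 nm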
HTRA1 inhibitor = inhibitors of human serine peptidase HTRA1. recombinant HTRA1, FP-rhodamine activity-based probe, fluorescence polarization. hit rate 0.5% among 340,000. inhibition, % at 5.96 µM. Q92743; in the data active means inhibition above about 36%
SIAE primary = blocks human sialic acid acetylesterase | hit rate 0.69% among 370,000 | SIAE FP-Rh probe binding, fluorescence polarization | AID 1053197 | Q9HAT2 | inhibition, % at 9.66 µM;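 active means inhibition above a cutoff: mean of compounds within the control limits plus 3 SD of those, cut at about 17% in these data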
Target sequence (Q9HAT2 whole entry, looked up): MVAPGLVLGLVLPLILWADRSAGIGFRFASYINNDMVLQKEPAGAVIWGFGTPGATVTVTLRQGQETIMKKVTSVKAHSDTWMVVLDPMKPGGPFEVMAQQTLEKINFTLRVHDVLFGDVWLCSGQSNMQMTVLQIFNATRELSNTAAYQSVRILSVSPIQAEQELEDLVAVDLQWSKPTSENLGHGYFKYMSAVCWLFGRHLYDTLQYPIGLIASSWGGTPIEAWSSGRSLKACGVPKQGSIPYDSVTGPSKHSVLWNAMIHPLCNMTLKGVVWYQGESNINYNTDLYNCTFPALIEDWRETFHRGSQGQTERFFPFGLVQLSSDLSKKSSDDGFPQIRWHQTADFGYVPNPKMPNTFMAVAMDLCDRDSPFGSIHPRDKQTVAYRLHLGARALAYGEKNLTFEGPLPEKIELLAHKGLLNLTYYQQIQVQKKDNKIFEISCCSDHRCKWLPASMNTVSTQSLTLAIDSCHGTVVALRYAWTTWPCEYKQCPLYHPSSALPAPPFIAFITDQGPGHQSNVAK
TCR-CD3 inh = inhibitors of human TCR-CD3 interaction; TAMRA-labeled TCR probe fluorescence, biochemical; hit rate 0.37% among 360,000; inhibition, % at 9.4 µM;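 further: recombinant mutant TCR 2C K166C tagged with TAMRA read by polarization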
Fam108B inh = counter-screen for RBBP9 inhibitors: inhibitors of mouse Fam108B; recombinant Fam108B, FP-Rh probe fluorescence polarization; inhibition, % at 9.51 µM; hit rate 0.33% among 300,000;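 active means inhibition above the screen mean inhibition plus 3 SD, computed separately per campaign, cut at about 18% in these data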;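 further: inhibitors lower polarization as less probe binds the enzyme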
PME-1 primary = blocks human protein phosphatase methylesterase 1; hit rate 0.53% among 320,000; recombinant PME-1, FP-Rh probe fluorescence polarization; Q9Y570; inhibition, % at 5.9 µM; AID 2130;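 active means inhibition above the campaign mean of all compounds plus 3 SD, cut at about 26% in these data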;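 further: competitive labeling of PME-1 active site by serine hydrolase directed probe; inhibitors block probe labeling so polarization falls and inhibition rises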
HTRA1 conf = HTRA1 (human) inhibition, confirmation. recombinant HTRA1, FP-rhodamine activity-based probe, fluorescence polarization. shares compounds with HTRA1 inhibitor. inhibition, % at 5.96 µM. hit rate 66% among 1,600;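 active means mean inhibition over three repeats above a set limit taken from the earlier primary screen, cut at about 37% in these data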;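 further: inhibitors block probe binding so polarization drops and inhibition rises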
BSA probe FL = BSA probe counter-screen for TCR-CD3 inhibitors | shares compounds with TCR-CD3 inh | TAMRA-labeled BSA probe fluorescence counterscreen | inhibition, % at 9.4 µM | hit rate 10% among 1,200; in the data active means inhibition above about 23%
TCR-CD3 inh conf = TCR-CD3 interaction inhibition, confirmation; inhibition, % at 9.4 µM; hit rate 48% among 1,200; AID 652036; shares compounds with TCR-CD3 inh; TAMRA-labeled TCR probe fluorescence binding assay
ABHD4 confirm = confirmation of mouse ABHD4 inhibitors. shares compounds with mABHD4 FP. purified mABHD4, FP-Rh probe fluorescence polarization. hit rate 55% among 1,800. inhibition, % at 8.92 µM;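 active means mean inhibition across replicates above the hit cutoff set in the primary screen, cut at about 30% in these data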
SIAE confirm = human SIAE inhibition, confirmation; shares compounds with SIAE primary; inhibition, % at 9.66 µM; SIAE FP-Rh activity-based probe, fluorescence polarization; AID 1117263; hit rate 13% among 2,300;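 active means mean inhibition of the replicates above the hit cutoff set in the primary screen, cut at about 17% in these data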;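 further: inhibitors lower polarization as more probe stays unbound to SIAE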
Numbers stand for hits; - = inactive; . = not tested or not shown; + = active, no number. Compounds with a hit are over-represented: about 1.8% of the library has one in this group of screens. Unless noted, no stated cut-off is given here; in the data, active means inhibition above about 19%; inactive means the rest.

SMILES | mABHD4 FP | HTRA1 inhibitor | SIAE primary | TCR-CD3 inh | Fam108B inh | PME-1 primary | HTRA1 conf | ABHD4 confirm | SIAE confirm | others
Cc1ccc(S(=O)(=O)Nc2c(C)n(C)n(-c3ccccc3)c2=O)cc1C(=O)OC(C)C(=O)c1ccccc1 (configuration not stated) | - | - | - | - | . | . | . | . | .
CCOc1ccc(-n2c(SCC(=O)Nc3ccc(S(=O)(=O)Nc4nccs4)cc3)nnc2-c2ccncc2)cc1 | - | . | - | . | . | . | . | . | .
COc1cc(O)c(C(CC(=O)N2CCC(C)CC2)c2ccc3c(c2)OCO3)c(OC)c1 (configuration not stated) | - | . | - | . | . | . | . | . | .
N#CCCN(C(=O)CSc1nc2ccccc2c(=O)[nH]1)c1ccc(F)cc1 | - | - | - | - | . | . | . | . | .
COC(=O)c1ccccc1-c1c2ccc(=N)cc-2oc2cc(N)ccc12 | + | 135.8 | + | + | . | 150.1 | 142.2 | 182.9 | + | BSA probe FL=+;TCR-CD3 inh conf=+
COC(=O)c1ccccc1NCc1cc(=O)oc2cc(O)c(O)cc12 | 39.7 | 65.1 | - | - | - | - | 46.3 | 31.3 | .
O=C(/C=C/Nc1ccccc1)c1ccccc1 | - | - | - | - | - | - | . | . | .
O=C(O)C1C2C=CC(C2)C1C(=O)Nc1ccc2c(c1)OCCO2 (configuration not stated) | . | - | . | . | - | - | . | . | .
Nc1nc(-c2ccccn2)nc(N)c1Cc1ccc(Cl)cc1Cl | - | 38.7 | - | - | - | - | - | . | .
CCCCCCCCN1C(=O)[C@@H](CC(=O)NCc2cccs2)C[C@@]2(C(=O)OC)C1=C[C@H](COCc1ccccc1)O[C@@H]2C | - | . | - | . | . | . | . | . | .
CN(C1=C(N2CCCCC2)C(=O)c2ccccc2C1=O)c1ccccc1 | 38.5 | 65.6 | 19.7 | - | - | - | 74.7 | 69.0 | -
O=[N+]([O-])c1ccc(NN=Cc2ccccc2O)nc1 | - | - | - | - | . | . | . | . | .
Oc1cc(O)cc(/C=C/c2ccc(O)c(O)c2)c1 | 32.1 | 38.5 | - | - | - | - | 36.5 | - | .
COc1ccccc1N=Nc1ccc(O)c2ncccc12 | 38.0 | 80.6 | - | - | - | - | 62.5 | 36.5 | .
CC(CNC(=O)CN1C(=O)C(=O)N(C2CCCC2)C1=O)c1ccccc1 (configuration not stated) | - | - | - | - | . | - | . | . | .
C=C1c2cccc(O)c2C(=O)C2C(=O)[C@]3(O)C(=O)C(C(N)=O)C(=O)[C@@H](N(C)C)[C@@H]3[C@@H](O)[C@H]12 (some centres not stated) | 84.8 | 45.9 | 47.0 | 27.5 | . | . | 37.6 | - | . | BSA probe FL=-;TCR-CD3 inh conf=-
N=C1C(=O)NC(=O)C1c1ccccc1 (configuration not stated) | - | - | - | - | . | . | . | . | .
CCc1ccc(S(=O)(=O)Nc2ccc(O)c3c(=O)cc(-c4ccccc4Cl)oc23)cc1 | - | - | - | - | - | - | . | . | .
CC(=O)Oc1cc(C(=O)OCC(=O)NC23CC4CC(CC(C4)C2)C3)cc(OC(C)=O)c1OC(C)=O | - | 65.5 | - | 48.6 | . | . | 75.5 | . | .
O=[N+]([O-])c1cc2oc3c(c2c(C=NCc2ccccc2)c1O)CCCC3 | 30.6 | 42.5 | 27.5 | - | - | - | 54.2 | 31.4 | -
CC(=O)OC[C@H]1O[C@H](C#Cc2ccc(C(C)(C)C)cc2)C=C[C@H]1OC(=O)Nc1ccccc1 | - | . | - | - | . | . | . | . | .
C=CCn1c(SCC(=O)c2ccc(O)c(O)c2)nnc1-c1ccc(OC)cc1 | 37.7 | 55.7 | - | - | . | - | 79.1 | - | .
CCCCCCCCCCCCCCCCn1cc[n+](C)c1 | 43.6 | 66.5 | - | - | - | - | 81.1 | 50.9 | .
Oc1ccc(-c2nc(-c3ccc(O)c(O)c3)cs2)cc1 | 33.3 | 55.1 | - | - | - | - | 55.0 | 32.1 | .
CC(=O)N1CCN(c2ccc(NCc3cccc4ccccc34)cc2)CC1 | 29.6 | 36.8 | - | - | - | - | - | - | .
SMILES | mABHD4 FP | HTRA1 inhibitor | SIAE primary | TCR-CD3 inh | Fam108B inh | PME-1 primary | HTRA1 conf | ABHD4 confirm | SIAE confirm | others
O=C(Nc1ccc(Nc2ccccc2)cc1)c1ccco1 | - | 38.4 | - | - | - | - | - | . | .
Cc1ccc(C)c(S(=O)(=O)N2CCCC2CNC(=O)C(=O)NC2CC2)c1 (configuration not stated) | - | - | - | - | - | - | . | . | .
O=C(N[C@H](Cc1ccccc1)C(=O)N1CCN(C(=O)N2CCCCC2)CC1)[C@H]1O[C@@H](n2ccc(=O)[nH]c2=O)[C@H](O)[C@@H]1O | - | . | - | - | . | . | . | . | .
C=C[C@]1(C)C=C2CC[C@H]3[C@@](C)(CCC[C@@]3(C)C(=O)O)[C@@H]2CC1 | . | - | . | . | . | . | . | . | .
CCc1cccc(C)c1NC(=O)COC(=O)c1c2c(nc3ccccc13)/C(=C\c1cccs1)CCC2 | - | - | - | - | - | - | . | . | .
CC(C)c1nnc(NC(=O)C2CCCN(C(=O)Nc3ccc(F)cc3)C2)s1 (configuration not stated) | - | - | - | - | - | - | . | . | .
CNc1ccccc1/C(O)=C(\C#N)C(=O)NCc1cccc2ccccc12 | - | . | - | . | . | . | . | . | .
Cc1cc(NS(=O)(=O)c2ccc3c(c2)CCC(=O)N3)ccc1Cl | - | . | - | . | . | . | . | . | .
COc1ccccc1C(NC(C)=O)c1cc(Cl)c2cccnc2c1O (configuration not stated) | - | 48.7 | 21.9 | - | - | - | 70.9 | . | -
Cc1ccc(NC(=O)COC(=O)c2ccccc2F)cc1S(=O)(=O)N1CCCCC1 | - | - | - | - | . | . | . | . | .
CC(C)CN=Cc1c(O)c([N+](=O)[O-])cc2oc3c(c12)CCCC3 | - | 43.6 | 24.2 | - | - | - | 42.8 | . | -
CN(C(=O)[C@@H](Cc1ccccc1)NC(=O)[C@H]1O[C@@H](n2ccc(=O)[nH]c2=O)[C@H](O)[C@@H]1O)C1CCCCC1 | - | . | - | - | . | . | . | . | .
COc1ccc(/C(C)=N/N2C(C)CCCC2C)c(OC)c1 (configuration not stated) | - | - | - | - | - | - | . | . | .
O=C(O)c1ccccc1NS(=O)(=O)c1ccc(NNC(=S)Nc2ccc(OC(F)F)cc2)c([N+](=O)[O-])c1 | 71.8 | 66.6 | - | - | . | . | 117.9 | 139.8 | .
CCC(=O)NC(c1ccc(OC)c(OC)c1)c1cc(Cl)c2cccnc2c1O (configuration not stated) | - | 52.1 | 26.0 | - | . | . | 80.7 | . | -
O=C(CC1Nc2cccc3cccc(c23)NC1=O)Nc1ccccc1 (configuration not stated) | 32.4 | 71.8 | 23.2 | - | - | - | - | 41.5 | -
